{
  "source": "ChEMBL document CHEMBL1149267",
  "about": "“The design and enzyme-bound crystal structure of indoline based peptidomimetic inhibitors of hepatitis C virus NS3 protease” (J Med Chem, 2004)",
  "data": [
    {"target": "NS3 (Hepatitis C virus, UniProt A3EZJ3)", "sequence (A3EZJ3 whole entry)": "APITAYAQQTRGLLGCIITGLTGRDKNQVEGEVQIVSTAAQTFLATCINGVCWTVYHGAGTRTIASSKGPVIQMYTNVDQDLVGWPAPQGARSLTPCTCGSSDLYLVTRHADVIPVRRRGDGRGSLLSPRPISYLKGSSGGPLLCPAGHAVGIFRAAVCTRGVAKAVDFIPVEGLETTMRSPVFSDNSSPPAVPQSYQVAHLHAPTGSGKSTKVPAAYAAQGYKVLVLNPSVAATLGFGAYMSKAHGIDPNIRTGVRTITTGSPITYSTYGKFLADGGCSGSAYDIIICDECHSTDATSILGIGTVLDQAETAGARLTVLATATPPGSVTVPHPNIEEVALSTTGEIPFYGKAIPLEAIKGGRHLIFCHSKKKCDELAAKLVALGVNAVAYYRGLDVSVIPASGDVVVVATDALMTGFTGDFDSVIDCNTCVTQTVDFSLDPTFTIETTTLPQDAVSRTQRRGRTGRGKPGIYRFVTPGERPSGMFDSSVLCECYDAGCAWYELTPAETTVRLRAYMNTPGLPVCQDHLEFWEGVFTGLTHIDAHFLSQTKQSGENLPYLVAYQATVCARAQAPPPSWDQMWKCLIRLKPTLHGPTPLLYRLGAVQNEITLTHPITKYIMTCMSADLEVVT", "assay": "Inhibition of HCV NS3 protease", "design": "species or system Hepacivirus hominis", "conditions": "not given", "in_short": "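IC50 taken after a 30 min preincubation of enzyme with inhibitor. Each value is the mean of 2 independent measurements, with standard deviations within 35% of the mean.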", "units": {"IC50": "µM"}, "values": [
      {"compound": "CC(C)C[C@H](NC(=O)C1(Cc2ccc(Cl)s2)Cc2ccccc2N1)C(=O)NC(CC(F)F)C(=O)C(=O)O", "note": "(stereo partly specified)", "IC50": 3.7},
      {"compound": "CC(C)C[C@H](NC(=O)C1(C2CCCCC2)Cc2ccccc2N1)C(=O)NC(CC(F)F)C(=O)C(=O)O", "note": "(single isomer, unassigned; diastereomer 1)", "IC50": 69},
      {"compound": "CC(C)C[C@H](NC(=O)C1(CC2CCC2)Cc2ccccc2N1)C(=O)NC(CC(F)F)C(=O)C(=O)O", "note": "(single isomer, unassigned; diastereomer 1)", "IC50": 34},
      {"compound": "CC(C)C[C@H](NC(=O)C1(Cc2ccsc2C(=O)O)Cc2ccccc2N1)C(=O)NC(CC(F)F)C(=O)C(=O)O", "note": "(single isomer, unassigned; diastereomer 1)", "IC50": 0.7},
      {"compound": "CC(C)C[C@H](NC(=O)C1Cc2ccccc2N1)C(=O)NC(CC(F)F)C(=O)C(=O)O", "note": "(single isomer, unassigned; diastereomer 2)", "IC50": 50},
      {"compound": "CC(C)C[C@H](NC(=O)C1(Cc2ccsc2C(=O)O)Cc2ccccc2N1)C(=O)NC(CC(F)F)C(=O)C(=O)O", "note": "(single isomer, unassigned; diastereomer 2)", "IC50": 27},
      {"compound": "CC(C)C[C@H](NC(=O)C1Cc2ccc(OCC(=O)O)cc2N1)C(=O)NC(CC(F)F)C(=O)C(=O)O", "note": "(single isomer, unassigned; diastereomer 2)", "IC50": 27},
      {"compound": "CC(C)C[C@H](NC(=O)C1(Cc2ccsc2C(=O)O)Cc2ccccc2N1)C(=O)NC(CC(F)F)C(=O)C(=O)O", "note": "(single isomer, unassigned; diastereomer 3)", "IC50": 38},
      {"compound": "CC(C)C[C@H](NC(=O)C1(Cc2ccsc2C(=O)O)Cc2ccccc2N1)C(=O)NC(CC(F)F)C(=O)C(=O)O", "note": "(single isomer, unassigned; diastereomer 4)", "IC50": 73},
      {"compound": "CC(C)C[C@H](NC(=O)C1Cc2ccc(OCC(=O)O)cc2N1)C(=O)NC(CC(F)F)C(=O)C(=O)O", "note": "(stereo in doubt; 7m)", "IC50": 10}
    ]},
    {"target": "NS3 (Hepatitis C virus) (UniProt A3EZJ3)", "sequence (A3EZJ3 as listed by the source)": "as the sequence (A3EZJ3 whole entry) above", "assay": "Inhibition of HCV NS3 protease at 100 uM", "conditions": "Hepacivirus hominis", "units": {"inhibition": "%"}, "values": [
      {"compound": "CC(C)C[C@H](NC(=O)C1Cc2ccccc2N1)C(=O)NC(CC(F)F)C(=O)C(=O)O", "note": "(single isomer, unassigned; diastereomer 1)", "inhibition": "< 50"},
      {"compound": "CC(C)C[C@H](NC(=O)C1(C2CCCCC2)Cc2ccccc2N1)C(=O)NC(CC(F)F)C(=O)C(=O)O", "note": "(single isomer, unassigned; diastereomer 2)", "inhibition": "< 50"},
      {"compound": "CC(C)C[C@H](NC(=O)C1(CC2CCC2)Cc2ccccc2N1)C(=O)NC(CC(F)F)C(=O)C(=O)O", "note": "(single isomer, unassigned; diastereomer 2)", "inhibition": "< 50"},
      {"compound": "CC(C)C[C@H](NC(=O)C1Cc2ccc(OCC(=O)O)cc2N1)C(=O)NC(CC(F)F)C(=O)C(=O)O", "note": "(single isomer, unassigned; diastereomer 3)", "inhibition": "< 50"},
      {"compound": "CC(C)C[C@H](NC(=O)C1Cc2ccccc2N1)C(=O)NC(CC(F)F)C(=O)C(=O)O", "note": "(single isomer, unassigned; diastereomer 3)", "inhibition": "< 50"},
      {"compound": "CC(C)C[C@H](NC(=O)C1Cc2ccc(OCC(=O)O)cc2N1)C(=O)NC(CC(F)F)C(=O)C(=O)O", "note": "(single isomer, unassigned; diastereomer 4)", "inhibition": "< 50"}
    ]}
  ]
}
